In ChEMBL document CHEMBL1152865, “Synthesis and antimycobacterial activities of novel 6-nitroquinolone-3-carboxylic acids” (Eur J Med Chem, 2009):
Converted amounts (≈) assume the structure as drawn.

test system: Mycobacterium tuberculosis; assay: Antibacterial activity against multidrug-resistant Mycobacterium tuberculosis by agar dilution method; format: functional
Method in brief: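 Agar dilution in Middlebrook 7H11 agar supplemented with OADC, following an approach similar to NCCLS guidance. MIC determined in duplicate.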

Compound	MIC
Cc1onc(-c2c(F)cccc2F)c1C(=O)N1CCN(c2cc3c(cc2[N+](=O)[O-])c(=O)c(C(=O)O)cn3C2CC2)CC1	2.69 µM (≈ 1.56 µg/mL)
Cc1onc(-c2c(F)cccc2F)c1C(=O)N1CCN(c2cc3c(cc2[N+](=O)[O-])c(=O)c(C(=O)O)cn3C(C)(C)C)CC1	0.65 µM (≈ 0.387 µg/mL)
O=C(O)c1cn(-c2ccc(F)cc2)c2cc(N3CCN(C(=O)C4COc5ccccc5O4)CC3)c([N+](=O)[O-])cc2c1=O (stereo not given)	0.68 µM (≈ 0.391 µg/mL)
O=C(O)c1cn2c(n1)CN(c1cc3c(cc1[N+](=O)[O-])c(=O)c(C(=O)O)cn3C1CC1)CC2	0.43 µM (≈ 0.189 µg/mL)
O=C(O)c1cn(C2CC2)c2cc(N3CCN(Cc4ccc5c(c4)OCO5)CC3)c([N+](=O)[O-])cc2c1=O	0.16 µM (≈ 0.0788 µg/mL)
CC1CN(c2cc3c(cc2[N+](=O)[O-])c(=O)c(C(=O)O)cn3C2CC2)CC(C)O1 (stereo not given)	4.03 µM (≈ 1.56 µg/mL)
O=C(O)c1cn(-c2ccc(F)cc2)c2cc(N3CCN(Cc4ccc5c(c4)OCO5)CC3)c([N+](=O)[O-])cc2c1=O	0.71 µM (≈ 0.388 µg/mL)
O=C(O)c1cn(C2CC2)c2cc(N3CCN(C(=O)c4ccco4)CC3)c([N+](=O)[O-])cc2c1=O	0.34 µM (≈ 0.154 µg/mL)
CC1CN(c2cc3c(cc2[N+](=O)[O-])c(=O)c(C(=O)O)cn3-c2ccc(F)cc2)CC(C)O1 (stereo not given)	1.77 µM (≈ 0.781 µg/mL)
O=C(O)c1cn(C2CC2)c2cc(N3CCC(O)(c4ccc(Cl)cc4)CC3)c([N+](=O)[O-])cc2c1=O	0.39 µM (≈ 0.189 µg/mL)
O=C(O)c1cn(C2CC2)c2cc(N3CCC(N4CCCCC4)CC3)c([N+](=O)[O-])cc2c1=O	0.43 µM (≈ 0.189 µg/mL)
O=C(O)c1cn(C2CC2)c2cc(N3CCC4(CC3)OCCO4)c([N+](=O)[O-])cc2c1=O	1.88 µM (≈ 0.781 µg/mL)
O=C(O)c1cn(C2CC2)c2cc(N3CCN(C(=O)C4COc5ccccc5O4)CC3)c([N+](=O)[O-])cc2c1=O (stereo not given)	6.01 µM (≈ 3.13 µg/mL)
CC(C)(C)n1cc(C(=O)O)c(=O)c2cc([N+](=O)[O-])c(N3CCN(Cc4ccc5c(c4)OCO5)CC3)cc21	1.53 µM (≈ 0.778 µg/mL)
O=C(O)c1cn(C2CC2)c2cc(N3CCC(n4c(=O)[nH]c5cc(Cl)ccc54)CC3)c([N+](=O)[O-])cc2c1=O	2.97 µM (≈ 1.56 µg/mL)
CC(C)(C)NC(=O)C1c2ccccc2CCN1c1cc2c(cc1[N+](=O)[O-])c(=O)c(C(=O)O)cn2C1CC1 (stereo not given)	1.55 µM (≈ 0.782 µg/mL)
CN1CCN(c2cc3c(cc2[N+](=O)[O-])c(=O)c(C(=O)O)cn3C2CC2)CC1c1ccccc1 (stereo not given)	0.2 µM (≈ 0.0897 µg/mL)
CCN(CC)C(=O)C1CCCN(c2cc3c(cc2[N+](=O)[O-])c(=O)c(C(=O)O)cn3C2CC2)C1 (stereo not given)	3.42 µM (≈ 1.56 µg/mL)
COc1c(N2CCNC(C)C2)c(F)cc2c(=O)c(C(=O)O)cn(C3CC3)c12 (stereo not given) [GATIFLOXACIN]	8.34 µM (≈ 3.13 µg/mL)
NNC(=O)c1ccncc1 [ISONIAZID]	45.6 µM (≈ 6.25 µg/mL)
